Measurements as given in ChEMBL document CHEMBL3616466, “Pyrazolo[3,4-h]quinolines promising photosensitizing agents in the treatment of cancer” (Eur J Med Chem, 2015).

How the values were obtained:
Assay type in all cases: functional
Jurkat [1] = assay: Photocytotoxicity against human Jurkat cells assessed as growth inhibition at 2.5 J/cm'2 irradiation for 30 mins followed by drug treated for 72 hrs by MTT assay; conditions: light or radiation study
In short: (§1)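 Cells seeded at 5 × 10³ per well and pre-incubated 24 h. Drug dilutions in HBSS (pH 7.2, from DMSO stock) added for 30 min at 37 °C, then UV-A irradiation at the stated dose. Drug solution then replaced with culture medium and plates incubated 72 h. Viability by MTT; GI50 from concentration series.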

Jurkat [2] = assay: Photocytotoxicity against human Jurkat cells assessed as growth inhibition at 1.25 J/cm'2 irradiation for 30 mins followed by drug treated for 72 hrs by MTT assay; conditions: light or radiation study; in short: as §1
HL-60 [3] = assay: Photocytotoxicity against human HL60 cells assessed as growth inhibition at 2.5 J/cm'2 irradiation for 30 mins followed by drug treated for 72 hrs by MTT assay; conditions: HL-60, light or radiation study; in short: as §1
HL-60 [4] = assay: Photocytotoxicity against human HL60 cells assessed as growth inhibition at 1.25 J/cm'2 irradiation for 30 mins followed by drug treated for 72 hrs by MTT assay; conditions: HL-60, light or radiation study; in short: as §1
MCF7 [5] = assay: Photocytotoxicity against human MCF7 cells assessed as growth inhibition at 3.75 J/cm'2 irradiation for 30 mins followed by drug treated for 72 hrs by MTT assay; conditions: MCF7, light or radiation study; in short: as §1
MCF7 [6] = assay: Photocytotoxicity against human MCF7 cells assessed as growth inhibition at 2.5 J/cm'2 irradiation for 30 mins followed by drug treated for 72 hrs by MTT assay; conditions: MCF7, light or radiation study; in short: as §1
A549 [7] = assay: Photocytotoxicity against human A549 cells assessed as growth inhibition at 3.75 J/cm'2 irradiation for 30 mins followed by drug treated for 72 hrs by MTT assay; conditions: A549, light or radiation study; in short: as §1
A549 [8] = assay: Photocytotoxicity against human A549 cells assessed as growth inhibition at 2.5 J/cm'2 irradiation for 30 mins followed by drug treated for 72 hrs by MTT assay; conditions: A549, light or radiation study; in short: as §1
LoVo [9] = assay: Photocytotoxicity against human LoVo cells assessed as growth inhibition at 3.75 J/cm'2 irradiation for 30 mins followed by drug treated for 72 hrs by MTT assay; conditions: light or radiation study; in short: as §1
LoVo [10] = assay: Photocytotoxicity against human LoVo cells assessed as growth inhibition at 2.5 J/cm'2 irradiation for 30 mins followed by drug treated for 72 hrs by MTT assay; conditions: light or radiation study; in short: as §1
Jurkat [11] = assay: Cytotoxicity against human Jurkat cells assessed as growth inhibition after 72 hrs by MTT assay
HL-60 [12] = assay: Cytotoxicity against human HL60 cells assessed as growth inhibition after 72 hrs by MTT assay; conditions: HL-60, 72 h
A549 [13] = assay: Cytotoxicity against human A549 cells assessed as growth inhibition after 72 hrs by MTT assay; conditions: A549, 72 h
In short: (§2)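 Cells (5 × 10³ per well) pre-incubated 24 h at 37 °C, 5% CO₂, then exposed in the dark to serial concentrations diluted from DMSO stock into complete medium for 72 h at 37 °C. Viability read by MTT; GI50 derived. LoVo in Ham's F-12, MCF-7 and A-549 in DMEM, all with 10% FBS and penicillin/streptomycin.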

MCF7 [14] = assay: Cytotoxicity against human MCF7 cells assessed as growth inhibition after 72 hrs by MTT assay; conditions: MCF7, 72 h; in short: as §2
LoVo [15] = assay: Cytotoxicity against human LoVo cells assessed as growth inhibition after 72 hrs by MTT assay; in short: as §2

Row | Compound | GI50 (Jurkat [1]) | GI50 (Jurkat [2]) | GI50 (HL-60 [3]) | GI50 (HL-60 [4]) | GI50 (MCF7 [5]) | GI50 (MCF7 [6]) | GI50 (A549 [7]) | GI50 (A549 [8]) | GI50 (LoVo [9]) | GI50 (LoVo [10]) | GI50 (Jurkat [11]) | GI50 (HL-60 [12]) | GI50 (A549 [13]) | GI50 (MCF7 [14]) | GI50 (LoVo [15])
1 | Cn1c2c(cc(S(=O)(=O)c3ccccc3)c1=O)CCc1c-2cnn1-c1ccccc1 | 6.99 µM | > 20 µM | > 20 µM | > 20 µM | > 20 µM | > 20 µM | > 20 µM | > 20 µM | > 20 µM | > 20 µM |  |  |  |  | 
2 | COc1ccc(-n2ncc3c2CCc2cc(S(=O)(=O)c4ccccc4)c(OCc4ccccc4)nc2-3)cc1 | > 20 µM | > 20 µM | 9.09 µM | > 20 µM | > 20 µM | > 20 µM | 5.74 µM | > 20 µM | 2.76 µM | > 20 µM |  |  |  |  | 
3 | COc1nc2c(cc1S(=O)(=O)c1ccccc1)CCc1c-2cnn1-c1cccc(Cl)c1 | 1.34 µM | 1.95 µM | 0.53 µM | 3.42 µM | 2.52 µM | 5.15 µM | 6.61 µM | 13.3 µM | 2.99 µM | 9.84 µM | 13.2 µM | > 20 µM | > 20 µM | > 20 µM | > 20 µM
4 | COc1nc2c(cc1S(=O)(=O)c1ccccc1)CCc1c-2cnn1-c1ccccc1Cl | 0.9 µM | 1.93 µM | 0.81 µM | 3.78 µM | 1.59 µM | 3.13 µM | 4.8 µM | 14.3 µM | 1.78 µM | 5.73 µM | 9.8 µM | 7.17 µM | > 20 µM | > 20 µM | > 20 µM
5 | Cn1c2c(cc(S(=O)(=O)c3ccccc3)c1=O)CCc1c-2cnn1-c1ccccc1Cl | 5.21 µM | > 20 µM | 4.82 µM | 11.5 µM | 12.6 µM | > 20 µM | 13 µM | > 20 µM | 13.1 µM | > 20 µM |  |  |  |  | 
6 | O=c1[nH]c2c(ccc3c2cnn3-c2ccc(Cl)cc2)cc1S(=O)(=O)c1ccccc1 |  |  |  |  |  |  |  |  |  |  | > 20 µM | > 20 µM | 1.46 µM | 9.26 µM | > 20 µM
7 | O=c1ccc2ccc3occc3c2o1 [ANGELICIN] | 1 µM |  | 1.2 µM |  | 1.5 µM | 4.42 µM |  |  | 1.11 µM | 4 µM |  |  |  |  | 
8 | O=c1[nH]c2c(cc1S(=O)(=O)c1ccccc1)CCc1c-2cnn1Cc1ccccc1 | 6.88 µM | > 20 µM | 5.06 µM | > 20 µM | > 20 µM | > 20 µM | > 20 µM | > 20 µM | 14.5 µM | > 20 µM |  |  |  |  | 
9 | O=c1[nH]c2c(cc1S(=O)(=O)c1ccccc1)CCc1c-2cnn1-c1ccc(Cl)cc1 |  |  |  |  |  |  |  |  |  |  | > 20 µM | > 20 µM | 6.25 µM | 11.2 µM | > 20 µM
10 | COc1ccc(-n2ncc3c2CCc2cc(S(=O)(=O)c4ccccc4)c(=O)[nH]c2-3)cc1 |  |  |  |  |  |  |  |  |  |  | > 20 µM | > 20 µM | 4.04 µM | 8.54 µM | > 20 µM
11 | CCOC(=O)c1cc2c(nc1OC)-c1cnn(-c3ccc(OC)cc3)c1CC2 | 6.43 µM | 9.93 µM | 4.69 µM | 7.71 µM | > 20 µM | > 20 µM | 4.67 µM | 6.99 µM | 4.3 µM | 5.81 µM |  |  |  |  | 
12 | COc1ccc(-n2ncc3c2CCc2cc(S(=O)(=O)c4ccccc4)c(=O)n(Cc4ccccc4)c2-3)cc1 | > 20 µM | > 20 µM | > 20 µM | > 20 µM | > 20 µM | > 20 µM | > 20 µM | > 20 µM | 4.12 µM | > 20 µM |  |  |  |  | 
13 | CCOC(=O)c1cc2c(nc1OC)-c1cnn(-c3ccc(Cl)cc3)c1CC2 | 1.81 µM | 4.47 µM | 1.71 µM | 5.38 µM | > 20 µM | > 20 µM | 2.3 µM | 3.68 µM | 1.13 µM | 2.79 µM |  |  |  |  | 
14 | COc1nc2c(cc1S(=O)(=O)c1ccccc1)CCc1c-2cnn1C | 12.7 µM | > 20 µM | 9.79 µM | > 20 µM | > 20 µM | > 20 µM | > 20 µM | > 20 µM | > 20 µM | > 20 µM |  |  |  |  | 
15 | Cn1c2c(cc(S(=O)(=O)c3ccccc3)c1=O)CCc1c-2cnn1-c1ccc(Cl)cc1 | 3.01 µM | > 20 µM | 2.88 µM | > 20 µM | > 20 µM | > 20 µM | > 20 µM | > 20 µM | 11.1 µM | > 20 µM |  |  |  |  | 
16 | O=c1[nH]c2c(cc1S(=O)(=O)c1ccccc1)CCc1c-2cnn1-c1ccccc1Cl | 3.95 µM | 11.3 µM | 2.76 µM |  | 10.4 µM | 13 µM | 8.97 µM | 13.3 µM | 10.1 µM | > 20 µM |  |  |  |  | 
17 | Cn1c2c(cc(S(=O)(=O)c3ccccc3)c1=O)CCc1c-2cnn1Cc1ccccc1 | 5.67 µM | > 20 µM | 6.79 µM | > 20 µM | > 20 µM | > 20 µM | > 20 µM | > 20 µM | 13 µM | > 20 µM |  |  |  |  | 
18 | COc1ccc(-n2ncc3c2CCc2cc(S(=O)(=O)c4ccccc4)c(=O)n(C)c2-3)cc1 | 6.68 µM | > 20 µM | 7.65 µM | > 20 µM | > 20 µM | > 20 µM | > 20 µM | > 20 µM | > 20 µM | > 20 µM |  |  |  |  | 
19 | CCOC(=O)c1cc2c(n(C)c1=O)-c1cnn(-c3ccc(Cl)cc3)c1CC2 | > 20 µM | > 20 µM | 7.67 µM | > 20 µM | > 20 µM | > 20 µM | > 20 µM | > 20 µM | > 20 µM | > 20 µM |  |  |  |  | 
